Active and inactive are the calls of the source. The rule behind the calls is not given here.
Key:
[1] = test system: Cellular tumor antigen p53 (Homo sapiens), P04637 [Y220C]; test: Stabilization of p53Y220C mutant (unknown origin) assessed as increase in melting temperature by […]
[2] = test system: CREB-binding protein/Histone acetyltransferase p300/Cellular tumor antigen p53 (Homo sapiens), P04637+Q09472+Q92793 [Y220C]; test: AceTAC activity at FLAG-tagged p53Y220C mutant (unknown origin) expressed in human NCI-H1299 cells expressing p300/CBP assessed as increase in p53 acetylation at lysine 382 residue at 10 uM incubated for 24 hrs by western blot analysis relative to control; assay type: cell-based
Outline: (§1)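 NCI-H1299 (p53Y220C) cells were treated at 0.1–10 μM (0.1, 0.3, 1, 3 or 10 μM) for 24 h. Lysates were Western blotted for p53 and p53K382ac, with vinculin as loading control. p53K382ac was normalised to total p53Y220C and quantified from two or three independent experiments.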

[3] = test system: CREB-binding protein/Histone acetyltransferase p300/Cellular tumor antigen p53 (Homo sapiens), P04637+Q09472+Q92793 [Y220C]; test: AceTAC activity at FLAG-tagged p53Y220C mutant (unknown origin ) expressed in human NCI-H1299 cells expressing p300/CBP assessed as increase in p53 acetylation at lysine 382 residue at 1 uM incubated for 24 hrs by western blot analysis; assay type: cell-based
Outline: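 NCI-H1299 cells stably expressing p53Y220C, treated 24 h at 1 or 10 μM. Lysates were Western blotted for total p53 and p53 K382ac, with vinculin as loading control. Blots are representative of at least two independent experiments.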

NCI-H1299 [4] = test: Antiproliferative activity against human NCI-H1299 cells expressing p53Y220C mutant assessed as reduction in cell viability incubated for 3 days by WST-8 assay; assay type: functional; conditions: NCI-H1299, 72 h, time 3 day
Outline: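 NCI-H1299 p53Y220C cells were exposed to compound over a concentration range for 72 h, in some runs after 72 h of control or p300 siRNA, before the viability read-out. Values are mean ± SD of three independent experiments.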

[5] = test system: CREB-binding protein/Histone acetyltransferase p300/Cellular tumor antigen p53 (Homo sapiens), P04637+Q09472+Q92793 [Y220C]; test: AceTAC activity at FLAG-tagged p53Y220C mutant (unknown origin) expressed in human NCI-H1299 cells expressing p300/CBP assessed as stabilization of protein by measuring increase in aggregation temperature at 100 uM incubated for 1 hr at 32 to 50 degC by CETSA analysis; assay type: cell-based
Outline: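 For CETSA, NCI-H1299 (p53Y220C) stable cells were treated with DMSO or 100 μM compound for 1 h, then heated at 32 to 50 °C. Soluble p53 was detected by Western blot. Representative of at least two independent experiments.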

[6] = biological target: CREB-binding protein/Histone acetyltransferase p300/Cellular tumor antigen p53 (Homo sapiens, UniProt P04637+Q09472+Q92793, Y220C); test: AceTAC activity at FLAG-tagged p53Y220C mutant (unknown origin) expressed in human NCI-H1299 cells expressing p300/CBP assessed as increase in p53 acetylation at lysine 382 residue incubated for 24 hrs by western blot analysis; assay type: cell-based; outline: as §1
[7] = test system: CREB-binding protein/Histone acetyltransferase p300/Cellular tumor antigen p53 (Homo sapiens), P04637+Q09472+Q92793 [Y220C]; test: AceTAC activity at FLAG-tagged p53Y220C mutant (unknown origin) expressed in human NCI-H1299 cells expressing p300/CBP assessed as fold increase in p53 acetylation at lysine 382 residue at 10 uM incubated for 24 hrs by western blot analysis relative to control; assay type: cell-based
Outline: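 NCI-H1299 (p53Y220C) cells were exposed to 1, 3 and 10 μM for 24 h, then Western blotted. The K382ac signal was normalized to total p53Y220C and quantified from two independent experiments (±SD), relative to DMSO.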

NCI-H1299 [8] = test: Antiproliferative activity against p53-null human NCI-H1299 cells assessed as reduction in cell viability at 0.47 to 15 uM incubated for 3 days by WST-8 assay; assay type: functional, cell-based; conditions: dose 0.47-15 µM, time 3.0 day
Outline: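 p53-null NCI-H1299 cells were exposed to compound across the concentration series for 72 h before the viability read-out. Data are mean ± SD from three independent experiments.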

NUGC-3 = test: Antiproliferative activity against human NUGC-3 cells harboring p53Y220C mutant assessed as inhibition of cell growth incubated for 72 hrs by WST-8 assay; assay type: functional
Outline: (§2)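 BxPC3 or NUGC-3 cells were treated with DMSO or compound over a concentration range for 72 h before the viability read-out. Values are mean ± SD of technical triplicates from three biological experiments.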

BXPC-3 = test: Antiproliferative activity against human BXPC-3 cells harboring p53Y220C mutant assessed as inhibition of cell growth incubated for 72 hrs by WST-8 assay; assay type: functional; outline: as §2
[9] = test system: Cellular tumor antigen p53 (Homo sapiens), P04637 [Y220C]; test: Induction of p53Y220C mutant acetylation in human BXPC-3 cells expressing p300/CBP assessed as increase in p53 acetylation at lysine 382 residue at 1 to 10 uM incubated for 24 hrs by western blot analysis; assay type: cell-based; conditions: dose 1-10 µM
Outline: (§3)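 BxPC3 or NUGC-3 cells, which endogenously carry p53Y220C, were dosed at 1, 3 or 10 μM (or DMSO) for 24 h. Lysates were immunoblotted for p53 and p53 K382ac, with vinculin loading control. Blots are representative of two independent experiments.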

[10] = test system: Cellular tumor antigen p53 (Homo sapiens), P04637 [Y220C]; test: Induction of p53Y220C mutant acetylation in human NUGC-3 cells expressing p300/CBP assessed as increase in p53 acetylation at lysine 382 residue at 1 to 10 uM incubated for 24 hrs by western blot analysis; assay type: cell-based; conditions: dose 1-10 µM; outline: as §3

SMILES | Activity [2] [%] | Activity [3] | GI50 (NCI-H1299 [4]) [µM] | also measured
CCn1c2ccccc2c2cc(CNC)ccc21 |  |  |  | ΔTm [1]: 1 °C
CCn1c2ccc(CNCCCC(=O)NCCOc3ccc(CCc4nc5cc(-c6c(C)noc6C)ccc5n4CCN4CCOCC4)cc3F)cc2c2ccc(-c3cc(C)cs3)cc21 | 195 | Active | 4 | 
CCn1c2ccc(CNCCOCCOCCOCCOCCC(=O)NCCOc3ccc(CCc4nc5cc(-c6c(C)noc6C)ccc5n4CCN4CCOCC4)cc3F)cc2c2ccc(-c3cc(C)cs3)cc21 | 198 | Active | 4 | 
CCn1c2ccc(CNCCCCC(=O)NCCOc3ccc(CCc4nc5cc(-c6c(C)noc6C)ccc5n4CCN4CCOCC4)cc3F)cc2c2ccc(-c3cc(C)cs3)cc21 | 202 | Active | 4 | 
CCn1c2ccc(CNCCOCCOCCOCCn3cc(COc4ccc(CCc5nc6cc(-c7c(C)noc7C)ccc6n5CCN5CCOCC5)cc4F)nn3)cc2c2ccc(-c3cc(C)cs3)cc21 |  |  |  | ΔTm [5]: 4 °C; EC50 [6]: 1.87 µM; fold change (FC) [7]: 4
CCn1c2ccc(CNCCOCCOCCC(=O)NCCOc3ccc(CCc4nc5cc(-c6c(C)noc6C)ccc5n4CCN4CCOCC4)cc3F)cc2c2ccc(-c3cc(C)cs3)cc21 | 205 | Active | 4 | 
COc1ccc(CCc2nc3cc(-c4c(C)noc4C)ccc3n2CCN2CCOCC2)cc1F |  |  |  | Activity (NCI-H1299 [8]): inactive; Activity (NUGC-3): inactive; Activity (BXPC-3): inactive; Activity [9]: inactive; Activity [10]: inactive
CCn1c2ccc(CNCCCCCCCC(=O)NCCOc3ccc(CCc4nc5cc(-c6c(C)noc6C)ccc5n4CCN4CCOCC4)cc3F)cc2c2ccc(-c3cc(C)cs3)cc21 | 196 | Active | 4 | 

Reference: ChEMBL document CHEMBL5614410, “Design, Synthesis, and Evaluation of p53Y220C Acetylation Targeting Chimeras (AceTACs)” (J Med Chem, 2024)
